Assay results taken from ChEMBL document CHEMBL4819144, “Structure-activity relationships of pyrimidine nucleotides containing a 5'-α,β-methylene diphosphonate at the P2Y6 receptor” (Bioorg Med Chem Lett, 2021).
pEC50, pIC50: −log10 of the molar value.

Tests used:
P2Y purinoceptor 6 [1] = target: T1, P2Y purinoceptor 6 (Homo sapiens, UniProt Q15077); experiment: Agonist activity at human P2Y6R expressed in 1321N1 cells assessed as calcium mobilization at 3 uM measured by microplate reader method relative to control; type: functional, cell-based
Summary of the method: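 Human P2Y6R stably expressed in 1321N1 astrocytoma cells; fluorescence-based (FLIPR) Ca2+ mobilization read-out; agonist tested at a single 3 µM concentration and expressed as % activation.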

5'-nucleotidase = target: T2, 5'-nucleotidase (Rattus norvegicus, UniProt P21588); experiment: Inhibition of rat CD73 using [3H]-AMP as substrate by radiometric assay
T2 sequence (P21588 whole entry): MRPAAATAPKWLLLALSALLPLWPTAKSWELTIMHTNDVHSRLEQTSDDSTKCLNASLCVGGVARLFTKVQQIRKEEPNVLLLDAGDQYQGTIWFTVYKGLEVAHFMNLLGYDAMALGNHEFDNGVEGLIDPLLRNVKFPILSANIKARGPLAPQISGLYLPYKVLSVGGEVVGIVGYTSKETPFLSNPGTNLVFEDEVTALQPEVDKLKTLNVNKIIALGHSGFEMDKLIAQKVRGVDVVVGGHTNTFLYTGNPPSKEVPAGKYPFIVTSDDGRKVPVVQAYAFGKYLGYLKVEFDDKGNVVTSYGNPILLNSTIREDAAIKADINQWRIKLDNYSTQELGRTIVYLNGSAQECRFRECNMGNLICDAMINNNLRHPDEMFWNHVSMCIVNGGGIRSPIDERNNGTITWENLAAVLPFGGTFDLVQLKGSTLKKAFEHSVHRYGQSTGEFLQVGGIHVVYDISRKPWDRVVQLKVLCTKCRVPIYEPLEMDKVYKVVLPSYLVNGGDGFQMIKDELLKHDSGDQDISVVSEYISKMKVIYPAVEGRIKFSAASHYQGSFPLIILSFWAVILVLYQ

P2Y purinoceptor 14 [2] = target: T3, P2Y purinoceptor 14 (Homo sapiens, UniProt Q15391); experiment: Agonist activity at human P2Y14 expressed in CHO cells
T3 sequence (Q15391 whole entry): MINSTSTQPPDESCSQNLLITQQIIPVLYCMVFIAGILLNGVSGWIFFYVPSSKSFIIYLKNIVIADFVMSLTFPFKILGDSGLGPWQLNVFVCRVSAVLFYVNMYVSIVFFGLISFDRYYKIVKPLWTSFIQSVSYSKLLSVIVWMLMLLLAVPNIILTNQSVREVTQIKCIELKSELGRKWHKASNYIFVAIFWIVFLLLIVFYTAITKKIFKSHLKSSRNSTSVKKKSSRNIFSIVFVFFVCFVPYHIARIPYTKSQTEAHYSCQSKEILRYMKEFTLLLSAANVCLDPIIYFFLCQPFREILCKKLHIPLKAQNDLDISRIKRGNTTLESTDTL

P2Y purinoceptor 6 [3] = target: T1, P2Y purinoceptor 6; experiment: Agonist activity at human P2Y6R expressed in 1321N1 cells by PLC assay; settings: dose 3.0 µM, time 30.0 min
[4] = target: D(3) dopamine receptor (Homo sapiens) (UniProt P35462); experiment: Displacement of [3H]-N-methylspiperone from dopamine D3 receptor (unknown origin) at 10 uM relative to control
P2Y purinoceptor 6 [5] = target: T1, P2Y purinoceptor 6; experiment: Agonist activity at human P2Y6R expressed in 1321N1 cells assessed as calcium mobilization measured by microplate reader method; type: functional, cell-based
P2Y purinoceptor 6 [6] = target: T1, P2Y purinoceptor 6; experiment: Agonist activity at human P2Y6R expressed in 1321N1 cells assessed as calcium mobilization measured by FLIPR method; type: functional, cell-based
P2Y purinoceptor 14 [7] = target: T3, P2Y purinoceptor 14; experiment: Binding affinity to human P2Y14 expressed in CHO cells; type: cell-based
Summary of the method: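 Whole CHO cells stably expressing human P2Y14R; a fluorescent antagonist serves as tracer and binding is read by flow cytometry; IC50 from inhibition of tracer binding.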

Homo sapiens = species: Homo sapiens; experiment: Selectivity ratio of IC50 for human P2Y14 expressed in CHO cells to EC50 for human P2Y6R expressed in 1321N1 cells; type: cell-based
Summary of the method: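 The ratio divides the hP2Y14R IC50 by the hP2Y6R EC50. The IC50 comes from flow-cytometric displacement of a fluorescent antagonist tracer in whole hP2Y14R-CHO cells.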

[8] = target: Sigma non-opioid intracellular receptor 1 (Homo sapiens) (UniProt Q99720); experiment: Displacement of [3H]-Pentazocine from sigma-1 receptor (unknown origin) at 10 uM relative to control
Chain of Sigma non-opioid intracellular receptor 1 (Homo sapiens) (Q99720 whole entry): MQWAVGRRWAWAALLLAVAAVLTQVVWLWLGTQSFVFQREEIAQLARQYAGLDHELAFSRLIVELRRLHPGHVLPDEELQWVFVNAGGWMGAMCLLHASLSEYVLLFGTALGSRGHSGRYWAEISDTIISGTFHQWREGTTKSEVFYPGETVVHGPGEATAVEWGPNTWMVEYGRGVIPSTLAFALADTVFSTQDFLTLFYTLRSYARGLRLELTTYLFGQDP

T1 sequence (Q15077 whole entry): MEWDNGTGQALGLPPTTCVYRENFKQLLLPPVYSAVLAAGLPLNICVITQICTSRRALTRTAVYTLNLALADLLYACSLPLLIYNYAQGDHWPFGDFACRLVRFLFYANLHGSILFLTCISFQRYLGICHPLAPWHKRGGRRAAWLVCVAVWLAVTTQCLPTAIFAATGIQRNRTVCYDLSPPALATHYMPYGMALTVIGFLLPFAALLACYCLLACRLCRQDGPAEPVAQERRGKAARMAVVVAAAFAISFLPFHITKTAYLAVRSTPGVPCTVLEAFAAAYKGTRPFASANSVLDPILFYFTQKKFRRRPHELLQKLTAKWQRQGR
Chain of D(3) dopamine receptor (Homo sapiens) (P35462 whole entry): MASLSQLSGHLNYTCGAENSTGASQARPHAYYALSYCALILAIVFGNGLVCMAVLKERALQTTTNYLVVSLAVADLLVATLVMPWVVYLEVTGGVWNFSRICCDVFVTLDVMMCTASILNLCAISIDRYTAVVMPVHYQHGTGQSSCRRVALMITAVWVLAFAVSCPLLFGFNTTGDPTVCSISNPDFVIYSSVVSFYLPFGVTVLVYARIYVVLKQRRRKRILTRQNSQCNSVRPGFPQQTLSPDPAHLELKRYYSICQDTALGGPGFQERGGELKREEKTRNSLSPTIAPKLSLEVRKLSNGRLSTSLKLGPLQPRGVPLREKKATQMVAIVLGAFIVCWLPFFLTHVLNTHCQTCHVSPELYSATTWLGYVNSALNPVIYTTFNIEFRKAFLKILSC

Which Activity (P2Y purinoceptor 6 [1]) does the source give for `CCn1c(=O)n([C@@H]2O[C@H](COP(=O)(O)CP(=O)(O)O)[C@@H](O)[C@H]2O)cc/c1=N/OCc1ccccc1` here?
The Activity was 5.7%.

For `Nc1nc(=O)n([C@@H]2O[C@H](COP(=O)(O)CP(=O)(O)O)[C@@H](O)[C@H]2O)cc1F`, which Activity (P2Y purinoceptor 6 [1]) is on record?
Its Activity is 5.7%.

`O=c1ccn([C@@H]2O[C@H](COP(=O)(O)CP(=O)(O)O)[C@@H](O)[C@H]2O)c(=O)[nH]1` was tested. Which pIC50 (5'-nucleotidase) did it give?
The pIC50 was 5.74.

And the pEC50 (P2Y purinoceptor 14 [2])?
Its pEC50 is 7.96.

And the EC50 (P2Y purinoceptor 6 [3])?
The EC50 was 339 nM.

What does the source list for `COC(=O)c1ccc(CO/N=c2/ccn([C@@H]3O[C@H](COP(=O)(O)CP(=O)(O)O)[C@@H](O)[C@H]3O)c(=O)[nH]2)cc1`?
inhibition [4]: 85%; pEC50 (P2Y purinoceptor 6 [5]): 5.78

How did the pIC50 (5'-nucleotidase) turn out when `CO/N=c1/ccn([C@@H]2O[C@H](COP(=O)(O)CP(=O)(O)O)[C@@H](O)[C@H]2O)c(=O)[nH]1` was run?
The pIC50 was 6.59.

How did the Activity (P2Y purinoceptor 6 [1]) turn out when `CCCn1c(=O)ccn([C@@H]2O[C@H](COP(=O)(O)CP(=O)(O)O)[C@@H](O)[C@H]2O)c1=O` was run?
Its Activity is 2.7%.

How did the Activity (P2Y purinoceptor 6 [1]) turn out when `Cc1cn([C@@H]2O[C@H](COP(=O)(O)CP(=O)(O)O)[C@@H](O)[C@H]2O)c(=O)nc1N` was run?
Its Activity is 3%.

With `O=c1[nH]/c(=N\OCc2ccccc2)ccn1[C@@H]1O[C@H](COP(=O)(O)CP(=O)(O)O)[C@@H](O)[C@H]1O` as the compound, how does the pIC50 (5'-nucleotidase) read?
The pIC50 was 6.95.

`O=c1[nH]/c(=N\OCc2cccc(Cl)c2)ccn1[C@@H]1O[C@H](COP(=O)(O)CP(=O)(O)O)[C@@H](O)[C@H]1O` was tested. Which pEC50 (P2Y purinoceptor 6 [5]) did it give?
Its pEC50 is 5.84.

What about the pEC50 (P2Y purinoceptor 6 [6]) of the same compound?
The pEC50 was 5.84.

What about the pIC50 (P2Y purinoceptor 14 [7]) of the same compound?
Its pIC50 is less than 4.00.

`O=c1[nH]/c(=N/OCc2ccccc2)c(F)cn1[C@@H]1O[C@H](COP(=O)(O)CP(=O)(O)O)[C@@H](O)[C@H]1O` was tested. Which pEC50 (P2Y purinoceptor 6 [5]) did it give?
The pEC50 was 6.26.

What about the pIC50 (5'-nucleotidase) of the same compound?
The pIC50 was 7.07.

And the pEC50 (P2Y purinoceptor 6 [6])?
Its pEC50 is 6.26.

What about the pIC50 (P2Y purinoceptor 14 [7]) of the same compound?
The pIC50 was 4.67.

And the Ratio IC50/EC50 (Homo sapiens)?
Its Ratio IC50/EC50 is 39.

How did the pEC50 (P2Y purinoceptor 6 [5]) turn out when `O=c1[nH]/c(=N\OCc2ccccc2)ccn1[C@@H]1O[C@H](COP(=O)(O)OP(=O)(O)O)[C@@H](O)[C@H]1O` was run?
Its pEC50 is 6.10.

`O=c1[nH]/c(=N\OCc2ccc(C(F)(F)F)cc2)ccn1[C@@H]1O[C@H](COP(=O)(O)CP(=O)(O)O)[C@@H](O)[C@H]1O` was tested. Which pIC50 (5'-nucleotidase) did it give?
Its pIC50 is 7.52.

What about the pIC50 (P2Y purinoceptor 14 [7]) of the same compound?
Its pIC50 is less than 4.00.

What does the source list for `O=c1[nH]c(=O)n([C@@H]2O[C@H](COP(=O)(O)CP(=O)(O)O)[C@@H](O)[C@H]2O)cc1I`?
pEC50 (P2Y purinoceptor 6 [5]): 7.31; pIC50 (5'-nucleotidase): 6.79

How did the Activity (P2Y purinoceptor 6 [1]) turn out when `O=c1ccn([C@@H]2O[C@H](COP(=O)(O)CP(=O)(O)O)[C@@H](O)[C@@H]2O)c(=O)[nH]1` was run?
Its Activity is 2.4%.

With `Cn1c(=O)n([C@@H]2O[C@H](COP(=O)(O)CP(=O)(O)O)[C@@H](O)[C@H]2O)cc/c1=N/OCc1ccccc1` as the compound, how does the Activity (P2Y purinoceptor 6 [1]) read?
The Activity was 3.6%.

Which Activity (P2Y purinoceptor 6 [1]) does the source give for `Nc1nc(=O)n([C@@H]2O[C@H](COP(=O)(O)CP(=O)(O)O)[C@@H](O)[C@H]2O)cc1I` here?
The Activity was 3.4%.

Which results are given for `O=c1[nH]/c(=N\OCc2ccc(S(F)(F)(F)(F)F)cc2)ccn1[C@@H]1O[C@H](COP(=O)(O)CP(=O)(O)O)[C@@H](O)[C@H]1O`?
pEC50 (P2Y purinoceptor 6 [5]): 5.80; inhibition [8]: 59%

How did the pIC50 (5'-nucleotidase) turn out when `Cc1cn([C@@H]2O[C@H](COP(=O)(O)CP(=O)(O)O)[C@@H](O)[C@H]2O)c(=O)[nH]/c1=N/OCc1ccccc1` was run?
The pIC50 was 6.49.

How did the pIC50 (P2Y purinoceptor 14 [7]) turn out when `O=c1[nH]/c(=N\OCc2ccc(Cl)cc2)ccn1[C@@H]1O[C@H](COP(=O)(O)CP(=O)(O)O)[C@@H](O)[C@H]1O` was run?
The pIC50 was less than 4.00.

`O=c1[nH]c(=O)n([C@@H]2O[C@H](COP(=O)(O)CP(=O)(O)O)[C@@H](O)[C@H]2O)cc1Cl` was tested. Which pIC50 (P2Y purinoceptor 14 [7]) did it give?
The pIC50 was 4.78.

`O=c1[nH]c(=O)n([C@@H]2O[C@H](COP(=O)(O)CP(=O)(O)O)[C@@H](O)[C@H]2O)cc1F` was tested. Which pIC50 (5'-nucleotidase) did it give?
Its pIC50 is less than 6.00.

`O=c1cnn([C@@H]2O[C@H](COP(=O)(O)CP(=O)(O)O)[C@@H](O)[C@H]2O)c(=O)[nH]1` was tested. Which Activity (P2Y purinoceptor 6 [1]) did it give?
The Activity was 5.2%.

Which Activity (P2Y purinoceptor 6 [1]) does the source give for `CCn1c(=O)ccn([C@@H]2O[C@H](COP(=O)(O)CP(=O)(O)O)[C@@H](O)[C@H]2O)c1=O` here?
Its Activity is 3.5%.

How did the pEC50 (P2Y purinoceptor 6 [5]) turn out when `CO/N=c1/ccn([C@@H]2O[C@H](COP(=O)(O)OP(=O)(O)O)[C@@H](O)[C@H]2O)c(=O)[nH]1` was run?
Its pEC50 is 6.31.

`O=c1[nH]c(=O)n([C@@H]2O[C@H](COP(=O)(O)CP(=O)(O)O)[C@@H](O)[C@H]2O)cc1Br` was tested. Which pEC50 (P2Y purinoceptor 6 [5]) did it give?
The pEC50 was 6.98.

How did the EC50 (P2Y purinoceptor 6 [3]) turn out when `O=c1ccn([C@@H]2O[C@H](COP(=O)(O)CP(=O)(O)O)[C@@H](O)[C@H]2O)c(=S)[nH]1` was run?
Its EC50 is 1990 nM.

`O=c1ccn([C@@H]2O[C@H](COP(=O)(O)CP(=O)(O)O)[C@@H](O)[C@H]2O)c(=O)n1Cc1ccccc1` was tested. Which Activity (P2Y purinoceptor 6 [1]) did it give?
Its Activity is 5.3%.
